# Assay results from ChEMBL document CHEMBL1122273, “5-sulfamoylorthanilic acids, a sulfonamide series with salidiuretic activity” (J Med Chem, 1983).
# Active and inactive are the calls of the source. No cut-off for these calls is given here.
# Tests used:
# Canis familiaris [1] = test: Saluretic activity in the dog measured as concentration of Na+ in urinary excretion (2 animals/dose) at (dose 1.56 mg/Kg, po); assay type: functional, Canis lupus familiaris, Urine
# Summary of the method: (§1)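 Male beagles trained to rest on a table and to accept stomach tube and catheter. Food withdrawn 24 h before, tap water ad libitum. Bladder emptied by catheter, then 20 mL/kg tap water by stomach tube. Catheterized hourly up to 8 h with 4 mL/kg water orally each time; first 2 h urine served as control. Oral dosing after second catheterization. Pooled 1–6 h urine; Na⁺/K⁺ by flame photometry, Cl⁻ argentometrically.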
# Canis familiaris [2] = test: Diuretic activity in the dog (2 animals/dose) at (dose 1.56 mg/Kg), when administered perorally; assay type: functional, Canis lupus familiaris, Urine
# Summary of the method: (§2)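 Trained male beagles, fasted 24 h with tap water ad libitum. Bladder emptied by catheter, then 20 mL/kg tap water by stomach tube, with 4 mL/kg water at each hourly catheterization up to 8 h. The first 2 h of urine served as control. Oral dosing came after the second catheterization, and 1–6 h urine was pooled. Na⁺ and K⁺ were measured by flame photometry, Cl⁻ argentometrically, in mequiv/kg.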
# Canis familiaris [3] = test: Saluretic activity in the dog measured as concentration of K+ in urinary excretion (2 animals/dose) at (dose 1.56 mg/Kg, po); assay type: functional, Canis lupus familiaris, Urine; summary of the method: as §1
# Canis familiaris [4] = test: Saluretic activity in the dog measured as concentration of Cl - in urinary excretion (2 animals/dose) at (dose 1.56 mg/Kg, po); assay type: functional, Canis lupus familiaris, Urine
# Summary of the method: (§3)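 Male beagles trained to the procedures, food withdrawn 24 h before, tap water ad libitum. Bladder emptied by catheter, then 20 mL/kg tap water by stomach tube, plus 4 mL/kg orally at each hourly catheterization up to 8 h. The first 2 h of urine served as control. Compound given orally after the second catheterization. Urine from 1–6 h post-dose pooled; Na⁺ and K⁺ by flame photometry, Cl⁻ argentometrically, in mequiv/kg.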
# Rattus norvegicus [5] = species on record: Rattus norvegicus; test: Diuretic activity in the rats, determined by a modified Lipschitz test; assay type: functional, Urine
# Summary of the method: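 Modified Lipschitz test: rats deprived of water 24 h, grouped in threes of similar weight in diuresis funnels. Oral dose of 50 mg/kg, suspended in 2% starch solution, by stomach tube.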
# Rattus norvegicus [6] = species on record: Rattus norvegicus; test: Saluretic activity in the rat measured as concentration of chloride in urine; assay type: functional
# Summary of the method: (§4)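 Rats deprived of food 24 h, water ad libitum, dosed 50 mg/kg by stomach tube as suspension in 2% starch, no extra water load. Groups of three in diuresis funnels; urine over first 5 h collected. Na⁺ and K⁺ by flame photometry, Cl⁻ argentometrically; expressed as mequiv/kg.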
# Rattus norvegicus [7] = species on record: Rattus norvegicus; test: Saluretic activity in the rat measured as concentration of K+ in urine; assay type: functional; summary of the method: as §4
# [8] = It is the ratio, measured as saluretic activity in the dog as concentration of Na+ in urinary excretion (dose 1.56 mg/Kg, po) to that of K; assay type: functional, Urine; summary of the method: as §2
# [9] = It is the ratio, measured as saluretic activity in the dog as concentration of Cl- in urinary excretion (dose 1.56 mg/Kg, po) to that of (Na+)+(K+); assay type: functional, Urine; summary of the method: as §2
# Rattus norvegicus [10] = species on record: Rattus norvegicus; test: Saluretic activity in the rat measured as concentration of Na+ in urine; assay type: functional; summary of the method: as §4
# Canis familiaris [11] = test: Saluretic activity in the dog measured as concentration of Na+ in urinary excretion (2 animals/dose) at (dose 1.56 mg/Kg, perorally); assay type: functional, Canis lupus familiaris, Urine; summary of the method: as §1
# Canis familiaris [12] = test: Saluretic activity in the dog measured as concentration of K+ in urinary excretion (2 animals/dose) at (dose 1.56 mg/Kg, perorally); assay type: functional, Canis lupus familiaris, Urine; summary of the method: as §3
# Canis familiaris [13] = test: Saluretic activity in the dog measured as concentration of Cl - in urinary excretion (2 animals/dose) at (dose 1.56 mg/Kg, perorally); assay type: functional, Canis lupus familiaris, Urine; summary of the method: as §3
# Canis familiaris [14] = test: Salidiuretic activity on the basis of the 1.56 mg/Kg po dog assay; compound was found to be active; assay type: functional, organism-based; conditions: Canis lupus familiaris; Urine
# Rattus norvegicus [15] = test: Salidiuretic activity on the basis of the 50 mg/kg po rat assay; compound was found to be active; assay type: functional, organism-based; design: dose 50 mg/kg; conditions: Urine
# [16] = It is the ratio, measured as saluretic activity in the dog as concentration of Cl- in urinary excretion (dose 1.56 mg/Kg, perorally) to that of (Na+)+(K+); assay type: functional, Urine; summary of the method: as §2
# [17] = It is the ratio, measured as saluretic activity in the dog as concentration of Na+ in urinary excretion (dose 1.56 mg/Kg, perorally) to that of K; assay type: functional, Urine; summary of the method: as §2
# [18] = It is the ratio, measured as saluretic activity in the dog as concentration of Cl- in urinary excretion (dose 1.56 mg/Kg, po) to that of (Na++K+); assay type: functional, Urine; summary of the method: as §2
SMILES,Diuretic activity (Rattus norvegicus [5]),Saluretic activity (Rattus norvegicus [6]),Saluretic activity (Rattus norvegicus [7]),Saluretic activity (Rattus norvegicus [10]),other results
NS(=O)(=O)c1cc(S(=O)(=O)[O-])c(NCc2ccco2)cc1SC1CCCCC1.[K+],0.8 mL/kg,1.9 m equiv 5hr-1 kg-1,0.5 m equiv 5hr-1 kg-1,1.4 m equiv 5hr-1 kg-1,Saluretic activity (Canis familiaris [1]): 0.27 m equiv 6hr-1 kg-1; Diuretic activity (Canis familiaris [2]): 32.6 ml kg-1 6hr-1; Saldiuretic activity (Canis familiaris [3]): 0.07 m equiv 6hr-1 kg-1; Saldiuretic activity (Canis familiaris [4]): 0.32 m equiv 6hr-1 kg-1; Ratio [8]: 3.9; Ratio [9]: 0.95
CN(c1ccccc1)c1cc(NCCc2ccco2)c(S(=O)(=O)[O-])cc1S(N)(=O)=O.[K+],1.2 mL/kg,3.2 m equiv 5hr-1 kg-1,2 m equiv 5hr-1 kg-1,2.2 m equiv 5hr-1 kg-1,Saluretic activity (Canis familiaris [1]): 4.7 m equiv 6hr-1 kg-1; Diuretic activity (Canis familiaris [2]): 59.9 ml kg-1 6hr-1; Saluretic activity (Canis familiaris [3]): 1.08 m equiv 6hr-1 kg-1; Saldiuretic activity (Canis familiaris [4]): 5.81 m equiv 6hr-1 kg-1; Ratio [8]: 4.3; Ratio [9]: 1
CCCCSc1cc(NCc2ccco2)c(S(=O)(=O)[O-])cc1S(N)(=O)=O.[K+],2.5 mL/kg,3.6 m equiv 5hr-1 kg-1,2.2 m equiv 5hr-1 kg-1,3.6 m equiv 5hr-1 kg-1,Saluretic activity (Canis familiaris [1]): 1.06 m equiv 6hr-1 kg-1; Diuretic activity (Canis familiaris [2]): 32.8 ml kg-1 6hr-1; Saldiuretic activity (Canis familiaris [3]): 0.35 m equiv 6hr-1 kg-1; Saldiuretic activity (Canis familiaris [4]): 1.43 m equiv 6hr-1 kg-1; Ratio [8]: 3; Ratio [9]: 1
NC(CO)(CO)CO.NS(=O)(=O)c1cc(S(=O)(=O)O)c(NCc2ccco2)cc1Oc1ccccc1,4.1 mL/kg,7.8 m equiv 5hr-1 kg-1,2.2 m equiv 5hr-1 kg-1,5.8 m equiv 5hr-1 kg-1,
N.NS(=O)(=O)c1cc(S(=O)(=O)O)c(NCc2ccccc2)cc1Oc1ccccc1,3 mL/kg,6.9 m equiv 5hr-1 kg-1,2.2 m equiv 5hr-1 kg-1,4.9 m equiv 5hr-1 kg-1,Saluretic activity (Canis familiaris [11]): 3.12 m equiv 6hr-1 kg-1; Diuretic activity (Canis familiaris [2]): 48 ml kg-1 6hr-1; Saluretic activity (Canis familiaris [12]): 0.53 m equiv 6hr-1 kg-1; Saldiuretic activity (Canis familiaris [13]): 3.91 m equiv 6hr-1 kg-1; Saldiuretic activity (Canis familiaris [14]): Active; Saldiuretic activity (Rattus norvegicus [15]): Active; Ratio [16]: 1.1; Ratio [17]: 5.9
CCCS(=O)(=O)c1cc(NCc2ccco2)c(S(=O)(=O)[O-])cc1S(N)(=O)=O.[Na+],2.9 mL/kg,2.4 m equiv 5hr-1 kg-1,1.3 m equiv 5hr-1 kg-1,1.8 m equiv 5hr-1 kg-1,
NS(=O)(=O)c1cc(S(=O)(=O)[O-])c(NCc2ccc3c(c2)OCO3)cc1Cl.[Na+],0.4 mL/kg,0.3 m equiv 5hr-1 kg-1,0.3 m equiv 5hr-1 kg-1,0.4 m equiv 5hr-1 kg-1,
CCCCS(=O)(=O)c1cc(NCc2ccco2)c(S(=O)(=O)[O-])cc1S(N)(=O)=O.[Na+],3.8 mL/kg,8.7 m equiv 5hr-1 kg-1,2.2 m equiv 5hr-1 kg-1,7.3 m equiv 5hr-1 kg-1,Saluretic activity (Canis familiaris [1]): 4.92 m equiv 6hr-1 kg-1; Diuretic activity (Canis familiaris [2]): 65.5 ml kg-1 6hr-1; Saldiuretic activity (Canis familiaris [3]): 0.97 m equiv 6hr-1 kg-1; Saldiuretic activity (Canis familiaris [4]): 5.78 m equiv 6hr-1 kg-1; Ratio [8]: 5; Ratio [18]: 1
CN(c1ccc(Cl)cc1)c1cc(NCc2ccco2)c(S(=O)(=O)[O-])cc1S(N)(=O)=O.[Na+],1.2 mL/kg,0.7 m equiv 5hr-1 kg-1,1.1 m equiv 5hr-1 kg-1,0.7 m equiv 5hr-1 kg-1,
NS(=O)(=O)c1cc(S(=O)(=O)[O-])c(Cl)cc1NCc1ccco1.[Na+],0.5 mL/kg,1 m equiv 5hr-1 kg-1,0.9 m equiv 5hr-1 kg-1,0.5 m equiv 5hr-1 kg-1,
NS(=O)(=O)c1cc(S(=O)(=O)[O-])c(NCc2ccco2)cc1Oc1cccc(Cl)c1.[K+],2 mL/kg,5.1 m equiv 5hr-1 kg-1,2 m equiv 5hr-1 kg-1,3.8 m equiv 5hr-1 kg-1,
NS(=O)(=O)c1cc(S(=O)(=O)[O-])c(NCc2ccco2)cc1S(=O)(=O)C1CCCCCC1.[Na+],4 mL/kg,9.9 m equiv 5hr-1 kg-1,2.8 m equiv 5hr-1 kg-1,8.9 m equiv 5hr-1 kg-1,
NS(=O)(=O)c1cc(S(=O)(=O)[O-])c(NCc2ccco2)cc1NCc1ccccc1.[K+],1 mL/kg,1.2 m equiv 5hr-1 kg-1,0.6 m equiv 5hr-1 kg-1,0.8 m equiv 5hr-1 kg-1,
NS(=O)(=O)c1cc(S(=O)(=O)[O-])c(N(Cc2ccccc2)Cc2ccccc2)cc1Cl.[Na+],0.7 mL/kg,0.9 m equiv 5hr-1 kg-1,0.8 m equiv 5hr-1 kg-1,0.3 m equiv 5hr-1 kg-1,
Cc1cccc(Nc2cc(NCc3ccco3)c(S(=O)(=O)[O-])cc2S(N)(=O)=O)c1.[Na+],0.8 mL/kg,0.9 m equiv 5hr-1 kg-1,1.5 m equiv 5hr-1 kg-1,0.6 m equiv 5hr-1 kg-1,
CN(c1ccccc1)c1cc(NCc2ccco2)c(S(=O)(=O)O)cc1S(N)(=O)=O.NC(N)=NC(=O)c1nc(Cl)c(N)nc1N,3.3 mL/kg,2.3 m equiv 5hr-1 kg-1,0.4 m equiv 5hr-1 kg-1,3.5 m equiv 5hr-1 kg-1,
CNS(=O)(=O)c1cc(S(=O)(=O)[O-])c(NCc2ccco2)cc1Oc1ccccc1.[K+],1.6 mL/kg,1 m equiv 5hr-1 kg-1,0.8 m equiv 5hr-1 kg-1,0.8 m equiv 5hr-1 kg-1,
CCCCCCS(=O)(=O)c1cc(NCc2ccco2)c(S(=O)(=O)[O-])cc1S(N)(=O)=O.[Na+],0.7 mL/kg,1.2 m equiv 5hr-1 kg-1,1.9 m equiv 5hr-1 kg-1,1.1 m equiv 5hr-1 kg-1,
NS(=O)(=O)c1cc(S(=O)(=O)[O-])c(NCc2ccco2)cc1Nc1ccc(Cl)cc1.[Na+],0.4 mL/kg,0.5 m equiv 5hr-1 kg-1,0.4 m equiv 5hr-1 kg-1,0.4 m equiv 5hr-1 kg-1,
CN(C)S(=O)(=O)c1cc(S(=O)(=O)[O-])c(NCc2ccco2)cc1Oc1ccccc1.[K+],1.2 mL/kg,0.7 m equiv 5hr-1 kg-1,1.1 m equiv 5hr-1 kg-1,0.3 m equiv 5hr-1 kg-1,
Nc1cc(Oc2ccccc2)c(S(N)(=O)=O)cc1S(=O)(=O)[O-].[K+],1 mL/kg,0.7 m equiv 5hr-1 kg-1,1.3 m equiv 5hr-1 kg-1,0.5 m equiv 5hr-1 kg-1,
NS(=O)(=O)c1cc(S(=O)(=O)[O-])c(NCc2ccncc2)cc1Cl.[Na+],0.2 mL/kg,0.1 m equiv 5hr-1 kg-1,0.4 m equiv 5hr-1 kg-1,0.1 m equiv 5hr-1 kg-1,
CN(c1cc(NCc2ccco2)c(S(=O)(=O)[O-])cc1S(N)(=O)=O)C1CCCCC1.[K+],0.8 mL/kg,0.6 m equiv 5hr-1 kg-1,1 m equiv 5hr-1 kg-1,0.4 m equiv 5hr-1 kg-1,
